Reference: ChEMBL document CHEMBL4425126 (J Med Chem, 2016)
Activity calls are given as the source filed them. The calls are words filed in the database; no cut-off is given here.

Experiments:
[1] = test system: SW480; test: Induction of morphological changes in human SW480 cells assessed as induction of massive cell flattening at 2.5 uM incubated for 48 hrs by phase contrast microscopy; format: functional, cell-based
[2] = test system: HL-60; test: Induction of intracellular ROS generation in human HL60 cells at 1 and 5 uM in presence of CuCl2 incubated for 30 mins by DCF-DA staining based fluorescence assay; format: functional, cell-based
Procedure, shortened: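 HL-60 cells (5 × 10^5 per sample, phenol-free Hanks balanced salt solution) were loaded with DCF-DA for 30 min. CuCl2 was added 15 min before the thiosemicarbazone, at a ligand:Cu ratio of 1:1 or 1:2. Drug exposure lasted a further 30 min, and mean fluorescence was read by flow cytometry. H2O2 (200 μM) served as control. Data are mean ± SD of three experiments.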

[3] = test system: SW480 (Homo sapiens); test: Cytotoxicity against human SW480 cells pre-incubated with CuCl2 for 60 mins followed by compound addition for 72 hrs by MTT assay
[4] = test system: SW480; test: Induction of morphological changes in human SW480 cells assessed as induction of vesicular blebbing in cytosol at 2.5 uM incubated for 48 hrs by phase contrast microscopy; format: functional, cell-based
[5] = test system: SW480; test: Induction of morphological changes in human SW480 cells assessed as induction of vacuoles at 2.5 uM incubated for 24 hrs by phase contrast microscopy; format: functional, cell-based
Procedure, shortened: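 SW480 cells (MEM + 10% FCS) were treated for 24 h and then photographed at 400× magnification with an sCMOS camera on a fluorescence microscope to visualise cytoplasmic vacuoles.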

[6] = physchem; settings: n-octanol/water, pH 7.4

Row | Structure (SMILES) | Activity [1] | Activity [2] | Activity [3] | other results
1 | NC(=S)N/N=C/c1ncccc1N | Active | Active | inactive | 
2 | CNc1cccnc1/C=N/N=C(/N)S | Active |  |  | 
3 | CN(C)C(=S)N/N=C/c1ncccc1N(C)C |  | Active |  | Activity [4]: Active; Activity [5]: Active
4 | CNC(=S)N/N=C/c1ncccc1N | Active |  |  | 
5 | CN(C)C(=S)N/N=C/c1ncccc1N |  | Active |  | logD [6]: 1.3
6 | CNc1cccnc1/C=N/NC(=S)N(C)C | inactive |  | Active | 
7 | CNC(=S)N/N=C/c1ncccc1N(C)C | inactive | Active | Active | Activity [4]: Active
8 | CN(C)C(=S)NN=C(c1ccccn1)c1ccccn1 |  |  | Active | 
9 | CN(C)c1cccnc1/C=N/NC(N)=S |  |  | Active | 
